Target: T1, OR2M3 (Homo sapiens) (UniProt Q8NG83)
T1 sequence (whole entry): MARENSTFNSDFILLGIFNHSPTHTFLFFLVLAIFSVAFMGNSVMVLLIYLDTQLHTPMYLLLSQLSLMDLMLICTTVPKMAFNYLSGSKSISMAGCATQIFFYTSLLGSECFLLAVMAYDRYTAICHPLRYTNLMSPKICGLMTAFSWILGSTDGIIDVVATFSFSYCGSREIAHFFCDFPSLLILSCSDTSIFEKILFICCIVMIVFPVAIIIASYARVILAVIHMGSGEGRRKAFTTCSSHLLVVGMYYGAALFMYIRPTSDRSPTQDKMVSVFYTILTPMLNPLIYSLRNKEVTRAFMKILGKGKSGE
Conditions: stereoisomer not certain
How it was run: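 Values were gathered from published papers (main text and supplementary material), with extra details requested from the original authors when needed, and checked for typos and inconsistencies. Each receptor–molecule pair is called responsive (active) if the original authors judged the measured signal statistically different from baseline, and non-responsive (inactive) otherwise. Assay methods varied by source, often transient mammalian cell-line luciferase assays. Recorded details include cell line, G-protein, co-transfected protein and tags.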

Odorant receptor agonist call, inactive:
CCO
CCc1ccc(O)cc1
COc1nccnc1CC(C)C
SCc1cccs1
Cc1cccc(O)c1
CCC(C)C(=O)OC (stereo unspecified)
CCC(=O)C1=NCCC1
CCOC(=O)C(C)CC (stereo unspecified)
CCCSSSC
C=Cc1ccc(O)cc1
CC(=O)C1=NCCS1
Cc1cccc(C)c1O
Cc1occc(=O)c1O
COc1nccnc1C(C)C
CCCCC1CCC(=O)O1 (stereo unspecified)
CCCCCCCCC1CCC(=O)O1 (stereo unspecified)
CCC(C)c1nccnc1OC (stereo unspecified)
COC(=O)C=Cc1ccccc1
CCOC(=O)C1CCCCC1
COc1cccc(OC)c1O
Cc1c[nH]c2ccccc12
CCOC(=O)c1ccccc1
CCC=CCCC=O
C=CC(O)CCCCC (stereo unspecified)
COc1ccc2ccc(=O)oc2c1
CCc1cccc(O)c1
C=C(C)c1ccc(C)cc1
CCCSSSCCC
CC=CC(=O)C1=C(C)CCCC1(C)C
CCCC(S)CCO (stereo unspecified)
C=C1CCC2(C(C)C)CC12 (stereo unspecified)
Cc1occc1S
CC=CC(=O)C(C)CC (stereo unspecified)
CCCCC(=O)OCC
CCCC(=O)OC

Odorant receptor agonist call, active:
CCCC(S)C(C)CO (stereo unspecified)

— the M2OR odorant receptor database
